# Source: ChEMBL document CHEMBL1240405, “Activity of a new cephalosporin, CXA-101 (FR264205), against beta-lactam-resistant Pseudomonas aeruginosa mutants selected in vitro and after antipseudomonal treatment of intensive care unit patients” (2010)
# Columns and labels:
# Assay type in all cases: functional
# [1] = test system: Pseudomonas aeruginosa; assay: Antimicrobial activity against beta-lactam resistant Pseudomonas aeruginosa PAO1 deficient in ampD and ampDh3 gene selected in vitro after antipseudomonal treatment of intensive care unit patient by broth microdilution method
# Outline: (§1)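 Broth microdilution MICs per CLSI M100-S18, over 0.12 to 256 μg/ml. Strains are PAO1 and its mutants. oprD mutants were selected overnight on Mueller-Hinton agar with 4 μg/ml imipenem, passaged antibiotic-free, then confirmed by oprD amplification and sequencing. PAO1 and ATCC 27853 were run alongside as quality controls.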
# [2] = test system: Pseudomonas aeruginosa; assay: Antimicrobial activity against beta-lactam resistant Pseudomonas aeruginosa PAOD1 harboring oprD spontaneous mutant and deficient in ampD gene selected in vitro after antipseudomonal treatment of intensive care unit patient by broth microdilution method; outline: as §1
# [3] = test system: Pseudomonas aeruginosa; assay: Antimicrobial activity against beta-lactam resistant Pseudomonas aeruginosa PAOD3 harboring oprD spontaneous mutant selected in vitro after antipseudomonal treatment of intensive care unit patient by broth microdilution method; outline: as §1
# [4] = test system: Pseudomonas aeruginosa; assay: Antimicrobial activity against beta-lactam resistant Pseudomonas aeruginosa PAO1 by broth microdilution method; outline: as §1
# [5] = test system: Pseudomonas aeruginosa; assay: Antimicrobial activity against beta-lactam resistant Pseudomonas aeruginosa PAOD3 harboring oprD spontaneous mutant and deficient in dacB gene selected in vitro after antipseudomonal treatment of intensive care unit patient by broth microdilution method; outline: as §1
# [6] = test system: Pseudomonas aeruginosa; assay: Antimicrobial activity against beta-lactam resistant Pseudomonas aeruginosa PAO1 deficient in ampD and dacB gene selected in vitro after antipseudomonal treatment of intensive care unit patient by broth microdilution method; outline: as §1
# [7] = test system: Pseudomonas aeruginosa; assay: Antimicrobial activity against beta-lactam resistant Pseudomonas aeruginosa PAOD2 harboring oprD spontaneous mutant selected in vitro after antipseudomonal treatment of intensive care unit patient by broth microdilution method; outline: as §1
# [8] = test system: Pseudomonas aeruginosa; assay: Antimicrobial activity against beta-lactam resistant Pseudomonas aeruginosa PA01 deficient in dacB gene by broth microdilution method; outline: as §1
# [9] = test system: Pseudomonas aeruginosa; assay: Antimicrobial activity against beta-lactam resistant Pseudomonas aeruginosa PAO1 deficient in ampD, […] gene selected in vitro after antipseudomonal treatment of intensive care unit patient by broth microdilution method; outline: as §1
# [10] = test system: Pseudomonas aeruginosa; assay: Antimicrobial activity against beta-lactam resistant Pseudomonas aeruginosa PAOD1 harboring oprD spontaneous mutant and deficient in dacB gene selected in vitro after antipseudomonal treatment of intensive care unit patient by broth microdilution method; outline: as §1
# [11] = test system: Pseudomonas aeruginosa; assay: Antimicrobial activity against beta-lactam resistant Pseudomonas aeruginosa PAOD2 harboring oprD spontaneous mutant and deficient in dacB gene selected in vitro after antipseudomonal treatment of intensive care unit patient by broth microdilution method; outline: as §1
# [12] = test system: Pseudomonas aeruginosa; assay: Antimicrobial activity against beta-lactam resistant beta-lactam resistant Pseudomonas aeruginosa PAOD3 harboring oprD spontaneous mutant and deficient in ampD gene selected in vitro after antipseudomonal treatment of intensive care unit patient by broth microdilution method; outline: as §1
# [13] = test system: Pseudomonas aeruginosa; assay: Induction of ampC expression in beta-lactam resistant Pseudomonas aeruginosa PAO1 deficient in ampD, […] gene selected in vitro after antipseudomonal treatment of intensive care unit patient at 50 ug/mL
# Outline: (§2)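 ampC expression measured by real-time RT-PCR in PAO1 and its mutants, under basal conditions and after induction with 50 μg/ml cefoxitin.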
# [14] = test system: Pseudomonas aeruginosa; assay: Induction of ampC expression in beta-lactam resistant Pseudomonas aeruginosa PAO1 deficient in ampD and dacB gene selected in vitro after antipseudomonal treatment of intensive care unit patient at 50 ug/ml; outline: as §2
# [15] = test system: Pseudomonas aeruginosa; assay: Induction of ampC expression in beta-lactam resistant Pseudomonas aeruginosa PAO1 deficient in ampD gene selected in vitro after antipseudomonal treatment of intensive care unit patient at 50 ug/mL; outline: as §2
# [16] = test system: Pseudomonas aeruginosa; assay: Induction of ampC expression in beta-lactam resistant Pseudomonas aeruginosa PA01 deficient in dacB gene at 50 ug/mL; outline: as §2
# [17] = test system: Pseudomonas aeruginosa; assay: Induction of ampC expression in beta-lactam resistant Pseudomonas aeruginosa PAO1 at 50 ug/mL; outline: as §2
# [18] = test system: Pseudomonas aeruginosa; assay: Induction of ampC expression in beta-lactam resistant Pseudomonas aeruginosa PAO1 deficient in ampD and ampDh3 gene selected in vitro after antipseudomonal treatment of intensive care unit patient at 50 ug/mL; outline: as §2
# [19] = test system: Pseudomonas aeruginosa; assay: Antimicrobial activity against beta-lactam resistant Pseudomonas aeruginosa PAO1 deficient in ampD gene selected in vitro after antipseudomonal treatment of intensive care unit patient by broth microdilution method; outline: as §1
# [20] = test system: Pseudomonas aeruginosa; assay: Antimicrobial activity against beta-lactam resistant Pseudomonas aeruginosa PAOD1 harboring oprD spontaneous mutant selected in vitro after antipseudomonal treatment of intensive care unit patient by broth microdilution method; outline: as §1
# [21] = test system: Pseudomonas aeruginosa; assay: Antimicrobial activity against beta-lactam resistant Pseudomonas aeruginosa PAOD2 harboring oprD spontaneous mutant and deficient in ampD gene by selected in vitro after antipseudomonal treatment of intensive care unit patient by broth microdilution method; outline: as §1
# [22] = test system: Pseudomonas aeruginosa; assay: Antimicrobial activity against Pseudomonas aeruginosa clinical isolate assessed as resistant isolates selected in vitro after antipseudomonal treatment of intensive care unit patient by CLSI method
SMILES,MIC [1] [µg/mL],MIC [2] [µg/mL],MIC [3] [µg/mL],MIC [4] [µg/mL],MIC [5] [µg/mL],MIC [6] [µg/mL],MIC [7] [µg/mL],MIC [8] [µg/mL],MIC [9] [µg/mL],MIC [10] [µg/mL],MIC [11] [µg/mL],MIC [12] [µg/mL],further results
CO/N=C(\C(=O)N[C@@H]1C(=O)N2C(C(=O)[O-])=C(C[N+]3(C)CCCC3)CS[C@H]12)c1csc(N)n1,8,4,2,2,32,32,2,16,8,32,32,8,
C[C@H]1[C@H](NC(=O)/C(=N\OC(C)(C)C(=O)O)c2csc(N)n2)C(=O)N1S(=O)(=O)O [AZTREONAM],32,8,4,4,32,128,4,32,32,32,32,8,
CO[C@@]1(NC(=O)Cc2cccs2)C(=O)N2C(C(=O)O)=C(COC(N)=O)CS[C@@H]21 [CEFOXITIN],,,,,,,,,,,,,fold change (FC) [13]: 1105; fold change (FC) [14]: 1950; fold change (FC) [15]: 134; fold change (FC) [16]: 232; fold change (FC) [17]: 50; fold change (FC) [18]: 1014
CC(C)(O/N=C(\C(=O)N[C@@H]1C(=O)N2C(C(=O)[O-])=C(C[n+]3ccccc3)CS[C@H]12)c1csc(N)n1)C(=O)O [CEFTAZIDIME],32,16,2,2,32,128,2,32,32,32,32,16,MIC [19]: 8 µg/mL; MIC [20]: 2 µg/mL; MIC [21]: 16 µg/mL; Activity [22]: 81%
